Measured values reported in ChEMBL document CHEMBL3994654, “Discovery of phenyl acetamides as potent and selective GPR119 agonists” (Bioorg Med Chem Lett, 2017).
Values after ≈ are worked out from the molar mass of the structure shown.

What was measured:
[1] = Volume of distribution in Beagle dog at 0.5 mg/kg, iv by LC-MS/MS analysis; type: ADME, organism-based, Canis lupus familiaris; details: in vivo
[2] = Kinetic solubility in fasted state simulated intestinal fluid at pH 6.5; type: physicochemical; details: read-out: Kinetic_solubility
[3] = biological target: T1, Glucose-dependent insulinotropic receptor (Homo sapiens) (UniProt Q8TDV5); assay: Agonist activity at human GPR119 expressed in HEK293 cells assessed as increase in intracellular cAMP level after 60 mins by HTRF assay relative to control; type: functional, cell-based
T1 sequence (whole entry): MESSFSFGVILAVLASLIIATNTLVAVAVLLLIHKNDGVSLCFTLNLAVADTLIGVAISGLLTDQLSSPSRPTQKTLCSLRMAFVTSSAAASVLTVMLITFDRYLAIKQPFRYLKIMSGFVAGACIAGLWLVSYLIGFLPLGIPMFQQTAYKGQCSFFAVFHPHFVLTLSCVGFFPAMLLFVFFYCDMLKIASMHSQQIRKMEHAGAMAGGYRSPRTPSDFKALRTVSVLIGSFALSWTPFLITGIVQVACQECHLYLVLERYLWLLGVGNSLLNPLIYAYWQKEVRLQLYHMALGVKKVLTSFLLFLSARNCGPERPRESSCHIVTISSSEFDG
Method in brief: (§1)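 EC50 values are means of at least 2 independent experiments, with a few single determinations. Maximal response is reported as the percentage of cAMP stimulation at the maximal dose tested, normalised to an internal agonist control set as 100%.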

[4] = biological target: T2, Glucose-dependent insulinotropic receptor (Mus musculus, UniProt Q7TQP3); assay: Agonist activity at mouse GPR119 expressed in CHO cells co-expressing Galpha15 assessed as increase in intracellular cAMP level after 60 mins by HTRF assay; type: functional, cell-based
T2 sequence (Q7TQP3 whole entry): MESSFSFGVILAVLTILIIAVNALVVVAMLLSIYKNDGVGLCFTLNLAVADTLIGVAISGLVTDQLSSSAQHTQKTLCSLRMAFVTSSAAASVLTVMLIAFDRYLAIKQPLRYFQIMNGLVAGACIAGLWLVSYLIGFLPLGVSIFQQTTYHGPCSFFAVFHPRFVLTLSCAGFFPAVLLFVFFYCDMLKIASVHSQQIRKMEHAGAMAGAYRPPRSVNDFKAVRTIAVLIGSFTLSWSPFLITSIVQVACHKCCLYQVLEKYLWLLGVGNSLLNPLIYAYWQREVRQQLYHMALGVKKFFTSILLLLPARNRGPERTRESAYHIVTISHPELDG
Method in brief: (§2)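 cAMP stimulation is also given as % control at the top concentration, relative to an internal agonist control set at 100% cAMP stimulation. EC50 values are means of at least 2 independent experiments, except for two compounds.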

Cytochrome P450 3A4 = Cytochrome P450 3A4 (Homo sapiens, UniProt P08684); assay: Inhibition of CYP3A4 (unknown origin); type: ADME
[5] = Oral bioavailability in Wistar Han rat by LC-MS/MS analysis; type: ADME, organism-based; details: in vivo
Mus musculus = assay: Antidiabetic activity in C57BL/6 Tac mouse assessed as maximum decrease in blood glucose AUC administered via oral gavage 30 mins prior to oral glucose load measured at 20 to 60 mins post glucose challenge by OGTT; type: functional; details: C57BL/6, po, read-out: MED
Method in brief: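 Eleven-week-old lean C57BL/6 Tac mice (n = 8/group) were fasted overnight and dosed by oral gavage in PEG400/23.5% HPBCD (15/85 v/v). Oral glucose (3 g/kg) was given 30 min later. Tail-nick glucometer glucose at 0, 20, 40, 60 min; glucose AUC per mouse, expressed as % change vs vehicle, with t-test or one-way ANOVA. Dose titration gave the minimal dose for maximal efficacy.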

[6] = Oral bioavailability in rhesus monkey by LC-MS/MS analysis; type: ADME, organism-based, Macaca mulatta; details: in vivo
[7] = Volume of distribution in Wistar Han rat at 0.5 mg/kg, iv by LC-MS/MS analysis; type: ADME, organism-based; details: in vivo
[8] = Agonist activity at rhesus monkey GPR119; set-up: species or system Macaca mulatta
[9] = Lipophilicity, log D of the compound at pH 7 by HPLC method; type: physicochemical; details: buffer
[10] = biological target: T3, Glucose-dependent insulinotropic receptor (Homo sapiens, UniProt Q8TDV5); assay: Agonist activity at human GPR119 expressed in HEK293 cells assessed as increase in intracellular cAMP level after 60 mins by HTRF assay; type: functional, cell-based; method in brief: as §2
T3 sequence (Q8TDV5 whole entry): T1 sequence (whole entry)

[11] = Fraction unbound in dog plasma; type: ADME, cell-free, Canis lupus familiaris
[12] = biological target: T4, Nuclear receptor subfamily 1 group I member 2 (Homo sapiens, UniProt O75469); assay: Activity at human PXR; type: ADME
T4 sequence (O75469 whole entry): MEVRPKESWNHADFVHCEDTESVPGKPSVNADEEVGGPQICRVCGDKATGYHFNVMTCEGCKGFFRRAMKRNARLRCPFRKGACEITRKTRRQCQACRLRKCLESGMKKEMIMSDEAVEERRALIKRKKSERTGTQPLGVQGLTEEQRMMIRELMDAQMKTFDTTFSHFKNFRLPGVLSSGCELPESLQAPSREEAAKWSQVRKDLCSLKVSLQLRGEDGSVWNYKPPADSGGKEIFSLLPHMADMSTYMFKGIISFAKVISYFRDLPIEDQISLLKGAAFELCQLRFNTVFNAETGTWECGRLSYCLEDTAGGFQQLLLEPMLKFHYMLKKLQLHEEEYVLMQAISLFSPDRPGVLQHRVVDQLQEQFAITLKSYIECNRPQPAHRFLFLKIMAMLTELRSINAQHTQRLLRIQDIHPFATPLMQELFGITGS

Rattus norvegicus [13] = assay: Unbound clearance in Wistar Han rat at 0.5 mg/kg, iv by LC-MS/MS analysis; type: ADME, organism-based; details: in vivo
Rattus norvegicus [14] = assay: Unbound volume of distribution in Wistar Han rat at 0.5 mg/kg, iv by LC-MS/MS analysis; type: ADME, organism-based; details: in vivo
[15] = Plasma clearance in Wistar Han rat at 0.5 mg/kg, iv by LC-MS/MS analysis; type: ADME, organism-based
[16] = Intrinsic clearance in rat liver microsomes; type: ADME, microsome; details: read-out: CLH
[17] = Fraction unbound in rat plasma; type: ADME, cell-free
[18] = Oral bioavailability in Beagle dog by LC-MS/MS analysis; type: ADME, organism-based, Canis lupus familiaris; details: in vivo
[19] = biological target: T5, Voltage-gated inwardly rectifying potassium channel KCNH2 (Homo sapiens, UniProt Q12809)
[20] = Intrinsic clearance in human liver microsomes; type: ADME, microsome; details: read-out: CLH
[21] = biological target: T6, Glucose-dependent insulinotropic receptor (Mus musculus) (UniProt Q7TQP3); assay: Agonist activity at mouse GPR119 expressed in CHO cells co-expressing Galpha15 assessed as increase in intracellular cAMP level after 60 mins by HTRF assay relative to control; type: functional, cell-based; method in brief: as §1
T6 sequence (whole entry): T2 sequence (Q7TQP3 whole entry)

[22] = Intrinsic clearance in dog liver microsomes; type: ADME, Canis lupus familiaris, microsome; details: read-out: CLH
[23] = Intrinsic clearance in rhesus monkey liver microsomes; type: ADME, Macaca mulatta, microsome; details: read-out: CLH
[24] = Plasma clearance in Beagle dog at 0.5 mg/kg, iv by LC-MS/MS analysis; type: ADME, organism-based, Canis lupus familiaris
[25] = Fraction unbound in human plasma; type: ADME, cell-free
[26] = Half life in Wistar Han rat at 0.5 mg/kg, iv by LC-MS/MS analysis; type: ADME, organism-based; details: in vivo
[27] = Ratio of drug level in C57BL/6 Tac mouse blood to plasma at 0.1 mg/kg, po via gavage measured at 90 mins post dose; type: ADME, organism-based; details: blood and plasma
[28] = Half life in rhesus monkey at 0.5 mg/kg, iv by LC-MS/MS analysis; type: ADME, organism-based, Macaca mulatta; details: in vivo
[29] = Solubility in fasted state simulated intestinal fluid using crystalline compound by equilibration method; type: physicochemical
[30] = Plasma clearance in rhesus monkey at 0.5 mg/kg, iv by LC-MS/MS analysis; type: ADME, organism-based, Macaca mulatta
[31] = biological target: T5, Voltage-gated inwardly rectifying potassium channel KCNH2; assay: Inhibition of human ERG by PatchXpress method
[32] = Fraction unbound in rhesus monkey plasma; type: ADME, cell-free, Macaca mulatta
[33] = Half life in Beagle dog at 0.5 mg/kg, iv by LC-MS/MS analysis; type: ADME, organism-based, Canis lupus familiaris; details: in vivo
[34] = Drug uptake in C57BL/6 Tac mouse blood at 0.1 mg/kg, po via gavage measured at 90 mins post dose; type: ADME, organism-based; details: whole blood, read-out: Drug uptake
Method in brief: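 Blood drug concentration was taken at 90 min after an oral 0.1 mpk dose in mice, within oGTT dose-titration PK/PD studies.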

[35] = Volume of distribution in rhesus monkey at 0.5 mg/kg, iv by LC-MS/MS analysis; type: ADME, organism-based, Macaca mulatta; details: in vivo

T5 sequence (Q12809 whole entry): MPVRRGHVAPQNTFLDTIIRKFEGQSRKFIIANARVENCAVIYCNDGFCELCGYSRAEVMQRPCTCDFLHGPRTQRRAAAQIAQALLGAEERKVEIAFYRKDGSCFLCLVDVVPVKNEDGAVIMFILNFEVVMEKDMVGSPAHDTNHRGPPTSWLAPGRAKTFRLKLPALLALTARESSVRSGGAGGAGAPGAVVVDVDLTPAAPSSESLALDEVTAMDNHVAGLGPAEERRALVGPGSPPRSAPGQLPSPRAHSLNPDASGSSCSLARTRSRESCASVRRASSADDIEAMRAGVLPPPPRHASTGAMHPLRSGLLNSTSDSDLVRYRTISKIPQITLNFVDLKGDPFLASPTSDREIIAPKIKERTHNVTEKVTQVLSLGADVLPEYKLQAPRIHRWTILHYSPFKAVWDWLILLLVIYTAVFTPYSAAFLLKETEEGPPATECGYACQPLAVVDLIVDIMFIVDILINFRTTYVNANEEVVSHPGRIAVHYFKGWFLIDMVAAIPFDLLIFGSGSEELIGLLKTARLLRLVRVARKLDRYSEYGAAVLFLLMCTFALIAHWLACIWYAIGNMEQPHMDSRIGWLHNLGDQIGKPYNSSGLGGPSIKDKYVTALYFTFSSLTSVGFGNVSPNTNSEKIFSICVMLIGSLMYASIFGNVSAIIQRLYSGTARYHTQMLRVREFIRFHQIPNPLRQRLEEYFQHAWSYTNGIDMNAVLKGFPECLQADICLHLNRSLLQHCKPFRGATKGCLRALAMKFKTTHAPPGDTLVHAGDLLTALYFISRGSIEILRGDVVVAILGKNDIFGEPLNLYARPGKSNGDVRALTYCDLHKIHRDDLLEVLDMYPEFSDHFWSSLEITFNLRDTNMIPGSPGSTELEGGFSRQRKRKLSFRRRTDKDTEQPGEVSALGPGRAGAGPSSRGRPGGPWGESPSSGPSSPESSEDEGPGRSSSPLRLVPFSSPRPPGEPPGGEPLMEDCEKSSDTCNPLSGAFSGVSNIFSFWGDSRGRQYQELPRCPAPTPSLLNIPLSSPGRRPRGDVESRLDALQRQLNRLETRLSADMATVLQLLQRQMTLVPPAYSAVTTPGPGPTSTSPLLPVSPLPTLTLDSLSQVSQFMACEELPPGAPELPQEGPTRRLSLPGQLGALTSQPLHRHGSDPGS
Sequence of Cytochrome P450 3A4 (P08684 whole entry): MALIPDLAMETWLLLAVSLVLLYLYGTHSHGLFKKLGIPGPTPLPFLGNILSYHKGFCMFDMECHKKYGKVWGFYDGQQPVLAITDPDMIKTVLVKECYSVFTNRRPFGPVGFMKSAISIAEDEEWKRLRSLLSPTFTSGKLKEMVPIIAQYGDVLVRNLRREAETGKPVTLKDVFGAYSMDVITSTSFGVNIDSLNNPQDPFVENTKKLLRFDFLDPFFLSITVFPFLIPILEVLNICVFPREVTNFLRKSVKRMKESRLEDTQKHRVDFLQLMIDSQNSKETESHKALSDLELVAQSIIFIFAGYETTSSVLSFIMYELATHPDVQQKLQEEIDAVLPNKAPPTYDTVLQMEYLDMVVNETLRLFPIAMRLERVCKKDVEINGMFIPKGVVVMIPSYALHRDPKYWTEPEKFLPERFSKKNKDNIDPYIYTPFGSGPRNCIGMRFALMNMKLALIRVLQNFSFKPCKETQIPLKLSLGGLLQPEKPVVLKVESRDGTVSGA

COCc1cnc(N2CCC([C@H]3C[C@H]3CCOc3cc(F)c(CC(=O)N4CCC4)c(F)c3)CC2)nc1
Vd [1]: 4.3 L/kg | solubility kinetic [2]: 139 µM (≈ 69.6 µg/mL) | Activity [3]: 91% | EC50 [4]: 0.8 nM | IC50 (Cytochrome P450 3A4): > 50000 nM | bioavailability [5]: 80% | minimal effective dose (Mus musculus): 0.1 mg/kg | bioavailability [6]: 44% | Vd [7]: 4.8 L/kg | EC50 [8]: 0.1 nM | logD [9]: 4.1 | EC50 [10]: 0.2 nM | fraction unbound [11]: 0.055 | EC50 [12]: > 30000 nM | CL free (Rattus norvegicus [13]): 430 mL/min/kg | Vdu (Rattus norvegicus [14]): 72 L/kg | clearance [15]: 29 mL/min/kg | CLint scaled [16]: 189 mL/min/kg | fraction unbound [17]: 0.067 | bioavailability [18]: 55% | IC50 [19]: 9100 to 9200 nM | CLint scaled [20]: 39 mL/min/kg | Activity [21]: 116% | CLint scaled [22]: 39 mL/min/kg | CLint scaled [23]: 44 mL/min/kg | clearance [24]: 2 mL/min/kg | fraction unbound [25]: 0.038 | half-life [26]: 3.5 h | blood plasma ratio at 1.5 h [27]: 0.55 | half-life [28]: 7.6 h | solubility thermodynamic [29]: 51 µg/mL (≈ 102 µM) | clearance [30]: 14 mL/min/kg | IC50 [31]: 12000 nM | fraction unbound [32]: 0.08 | half-life [33]: 29 h | concentration at 1.5 h [34]: 10 nM | Vd [35]: 3.5 L/kg

O=C(Cc1ccc(OCC[C@@H]2C[C@@H]2C2CCN(c3ncc(Cl)cn3)CC2)c(F)c1)N1CCC1
solubility kinetic [2]: 65 µM (≈ 30.7 µg/mL) | Activity [3]: 106% | EC50 [4]: 1.6 nM | EC50 [10]: 2.2 nM | Activity [21]: 91%

O=C(Cc1ccc(OCC[C@@H]2C[C@@H]2C2CCN(c3ncc(Cl)cn3)CC2)cc1F)N1CCC1
solubility kinetic [2]: 137 µM (≈ 64.8 µg/mL) | Activity [3]: 106% | EC50 [4]: 0.4 nM | EC50 [10]: 0.2 nM | IC50 [19]: 3300 nM | Activity [21]: 146% | half-life [26]: 6.9 h

O=C(Cc1ccc(OCC[C@@H]2C[C@@H]2C2CCN(c3ncc(Cl)cn3)CC2)cc1F)N1CCCCC1
solubility kinetic [2]: 124 µM (≈ 62.1 µg/mL) | Activity [3]: 116% | EC50 [4]: 2.2 nM | EC50 [10]: 1.5 nM | IC50 [19]: 3300 nM | Activity [21]: 92%

CC1(OC(=O)N2CCC([C@H]3C[C@H]3CCOc3ccc(CC(=O)N4CCC4)c(F)c3)CC2)CC1
solubility kinetic [2]: 138 µM (≈ 63.3 µg/mL) | Activity [3]: 127% | EC50 [4]: 6.6 nM | EC50 [10]: 3.3 nM | IC50 [19]: 23000 nM | Activity [21]: 115% | half-life [26]: 1.6 h | IC50 [31]: 8600 nM

O=C(Cc1ccc(OCC[C@@H]2C[C@@H]2C2CCN(c3ncc(Cl)cn3)CC2)cc1)NC1CC1
solubility kinetic [2]: 22 µM (≈ 10 µg/mL) | Activity [3]: 104% | EC50 [4]: 1.5 nM | EC50 [10]: 1.8 nM | IC50 [19]: > 60000 nM | Activity [21]: 91%
